Calls of active or inactive are those of the source. The rule behind the calls is not given here. Where a SMILES comes first, the peptide text is derived from it. [ ]: non-standard residue; d: D form. Gly(oct-7-en-1-yl) = C=CCCCCCC[C@H](N)C(=O)O; dGly(6-heptenyl) = C=CCCCCC[C@@H](N)C(=O)O; Ala(5-hexenyl) = C=CCCCCC[C@H](N)C(=O)O

In the first assay the test system is Plasma. In words: Induction of pre-beta HDL formation in human plasma after 2 hrs by ELISA. In kind it is functional, cell-free. In outline:
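Increasing peptide concentrations were incubated with normal human plasma at 37 °C for 2 h. Pre-β HDL was quantified by a commercial human pre-β HDL ELISA.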
Background: An ELISA detects its analyte on a solid surface through an enzyme-linked reagent.
For `C=CCCCCC[C@H](NC(=O)[C@H](CCC(=O)O)NC(=O)[C@H](CC(N)=O)NC(=O)[C@H](CC(C)C)NC(=O)[C@H](CCCCN)NC(=O)[C@H](CCC(=O)O)NC(=O)[C@H](CCCNC(=N)N)NC(=O)[C@H](Cc1ccccc1)NC(=O)[C@H](CCC(=O)O)NC(=O)[C@H](CC(=O)O)NC(=O)[C@H](CC(C)C)NC(=O)[C@H](CCCCCC=C)NC(=O)[C@@H]1CCCN1C(C)=O)C(=O)N[C@@H](CC(C)C)C(=O)N[C@@H](CCC(=O)O)C(=O)N[C@@H](C)C(=O)N[C@@H](CC(C)C)C(=O)N[C@@H](CCCCN)C(=O)N[C@@H](CCC(N)=O)C(=O)N[C@@H](CCCCN)C(=O)N[C@@H](CC(C)C)C(=O)N[C@@H](CCCCN)C(N)=O` (Ac-P[Ala(5-hexenyl)]LDEFREKLNE[Ala(5-hexenyl)]LEALKQKLK-NH2), the outcome was inactive.

A further assay deals with Phospholipid-transporting ATPase ABCA1 (Mus musculus, UniProt P41233). In words: Induction of ABCA1-mediated [3H]cholesterol efflux in mouse RAW 264.7 macrophages after 24 hrs.
Chain of Phospholipid-transporting ATPase ABCA1 (P41233 whole entry): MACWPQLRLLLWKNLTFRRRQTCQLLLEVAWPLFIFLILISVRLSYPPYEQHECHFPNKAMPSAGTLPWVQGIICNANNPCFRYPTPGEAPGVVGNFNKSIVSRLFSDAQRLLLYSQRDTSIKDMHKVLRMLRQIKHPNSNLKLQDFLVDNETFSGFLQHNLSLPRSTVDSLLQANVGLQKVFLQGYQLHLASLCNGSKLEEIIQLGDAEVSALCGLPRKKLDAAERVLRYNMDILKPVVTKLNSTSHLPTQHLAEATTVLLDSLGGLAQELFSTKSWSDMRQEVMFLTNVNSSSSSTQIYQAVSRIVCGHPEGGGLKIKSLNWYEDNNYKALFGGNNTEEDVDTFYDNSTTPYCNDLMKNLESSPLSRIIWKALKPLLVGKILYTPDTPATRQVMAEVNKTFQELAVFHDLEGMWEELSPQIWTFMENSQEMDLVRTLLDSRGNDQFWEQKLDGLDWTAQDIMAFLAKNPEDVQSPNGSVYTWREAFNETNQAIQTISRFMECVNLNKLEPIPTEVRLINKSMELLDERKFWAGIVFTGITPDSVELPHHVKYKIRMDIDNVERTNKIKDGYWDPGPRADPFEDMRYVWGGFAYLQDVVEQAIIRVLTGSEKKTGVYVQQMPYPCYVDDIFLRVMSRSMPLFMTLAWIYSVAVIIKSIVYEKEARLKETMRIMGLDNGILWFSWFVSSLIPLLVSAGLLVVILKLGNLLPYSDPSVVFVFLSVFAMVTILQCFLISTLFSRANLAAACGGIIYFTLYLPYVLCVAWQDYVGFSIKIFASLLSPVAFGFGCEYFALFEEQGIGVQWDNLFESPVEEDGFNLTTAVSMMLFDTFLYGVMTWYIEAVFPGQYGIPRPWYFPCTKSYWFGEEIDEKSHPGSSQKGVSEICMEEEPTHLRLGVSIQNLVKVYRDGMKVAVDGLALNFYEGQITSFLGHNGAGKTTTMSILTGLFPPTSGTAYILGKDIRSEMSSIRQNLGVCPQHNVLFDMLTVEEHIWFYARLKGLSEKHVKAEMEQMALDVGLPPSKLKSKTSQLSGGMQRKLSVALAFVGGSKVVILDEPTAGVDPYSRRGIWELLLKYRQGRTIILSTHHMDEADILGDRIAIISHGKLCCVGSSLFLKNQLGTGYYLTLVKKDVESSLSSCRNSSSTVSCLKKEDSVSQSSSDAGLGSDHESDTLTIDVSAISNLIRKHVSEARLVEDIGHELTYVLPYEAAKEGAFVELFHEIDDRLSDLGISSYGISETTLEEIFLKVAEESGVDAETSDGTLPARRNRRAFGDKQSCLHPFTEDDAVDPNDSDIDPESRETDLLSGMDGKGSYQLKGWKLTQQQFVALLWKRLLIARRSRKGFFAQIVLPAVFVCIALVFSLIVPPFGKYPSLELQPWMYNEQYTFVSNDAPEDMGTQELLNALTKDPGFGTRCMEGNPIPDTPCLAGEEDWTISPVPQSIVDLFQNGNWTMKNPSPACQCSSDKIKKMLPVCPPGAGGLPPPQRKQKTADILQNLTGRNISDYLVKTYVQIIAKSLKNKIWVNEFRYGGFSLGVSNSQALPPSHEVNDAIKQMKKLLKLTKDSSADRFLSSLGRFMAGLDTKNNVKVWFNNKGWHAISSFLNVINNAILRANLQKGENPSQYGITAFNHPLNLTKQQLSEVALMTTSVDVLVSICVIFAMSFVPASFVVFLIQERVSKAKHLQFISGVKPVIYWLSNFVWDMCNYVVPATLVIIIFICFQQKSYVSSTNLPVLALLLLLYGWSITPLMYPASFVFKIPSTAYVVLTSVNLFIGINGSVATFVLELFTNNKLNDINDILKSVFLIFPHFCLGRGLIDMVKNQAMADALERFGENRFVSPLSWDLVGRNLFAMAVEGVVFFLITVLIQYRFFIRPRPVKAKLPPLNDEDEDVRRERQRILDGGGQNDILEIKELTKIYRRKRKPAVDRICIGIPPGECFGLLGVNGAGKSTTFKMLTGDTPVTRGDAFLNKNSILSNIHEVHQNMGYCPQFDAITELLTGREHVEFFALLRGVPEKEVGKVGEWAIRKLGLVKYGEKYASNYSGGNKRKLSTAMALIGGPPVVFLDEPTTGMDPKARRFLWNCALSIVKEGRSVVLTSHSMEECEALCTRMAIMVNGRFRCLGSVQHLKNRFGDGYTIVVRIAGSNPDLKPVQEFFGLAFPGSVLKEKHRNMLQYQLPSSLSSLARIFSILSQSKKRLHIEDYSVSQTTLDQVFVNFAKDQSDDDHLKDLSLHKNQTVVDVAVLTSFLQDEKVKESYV
A word on the EC50: it is the concentration giving half of the maximal effect. A higher EC50 goes with lower potency in that assay. `C=CCCCCC[C@H](NC(=O)[C@H](CCC(N)=O)NC(=O)[C@H](CCCCN)NC(=O)[C@H](CC(C)C)NC(=O)[C@H](C)NC(=O)[C@H](CCC(=O)O)NC(=O)[C@H](CC(C)C)NC(=O)[C@H](CCCCCC=C)NC(=O)[C@H](CCC(=O)O)NC(=O)[C@H](CC(N)=O)NC(=O)[C@H](CC(C)C)NC(=O)[C@H](CCCCN)NC(=O)[C@H](CCC(=O)O)NC(=O)[C@H](CCCNC(=N)N)NC(=O)[C@H](CCCCCC=C)NC(=O)[C@H](CCC(=O)O)NC(=O)[C@H](CC(=O)O)NC(=O)[C@H](CC(C)C)NC(=O)[C@H](CCCCCC=C)NC(=O)[C@@H]1CCCN1C(C)=O)C(=O)N[C@@H](CC(C)C)C(=O)N[C@@H](CCCCN)C(N)=O` (Ac-P[Ala(5-hexenyl)]LDE[Ala(5-hexenyl)]REKLNE[Ala(5-hexenyl)]LEALKQ[Ala(5-hexenyl)]LK-NH2) gave an EC50 of 6.7 µM.

For `C=CCCC[C@@H](NC(=O)[C@H](CCC(=O)O)NC(=O)[C@H](CC(N)=O)NC(=O)[C@H](CC(C)C)NC(=O)[C@H](CCCCN)NC(=O)[C@H](CCC(=O)O)NC(=O)[C@H](CCCNC(=N)N)NC(=O)[C@H](Cc1ccccc1)NC(=O)[C@H](CCC(=O)O)NC(=O)[C@H](CC(=O)O)NC(=O)[C@H](CC(C)C)NC(=O)[C@@H](NC(=O)[C@@H]1CCCN1C(C)=O)C(C)C)C(=O)N[C@@H](CC(C)C)C(=O)N[C@@H](CCC(=O)O)C(=O)N[C@@H](C)C(=O)N[C@@H](CC(C)C)C(=O)N[C@@H](CCCCN)C(=O)N[C@@H](CCC(N)=O)C(=O)N[C@@H](CCCCN)C(=O)N[C@@H](CC(C)C)C(=O)N[C@@H](CCCCN)C(N)=O`, the EC50 is greater than 100 µM.

In the case of `C=CCCCCC[C@H](NC(=O)[C@H](CCC(N)=O)NC(=O)[C@H](CCCCN)NC(=O)[C@H](CC(C)C)NC(=O)[C@H](C)NC(=O)[C@H](CCC(=O)O)NC(=O)[C@H](CC(C)C)NC(=O)[C@H](CCC(=O)O)NC(=O)[C@H](CCC(=O)O)NC(=O)[C@H](CC(N)=O)NC(=O)[C@H](CC(C)C)NC(=O)[C@H](CCCCN)NC(=O)[C@H](CCC(=O)O)NC(=O)[C@H](CCCNC(=N)N)NC(=O)[C@H](Cc1ccccc1)NC(=O)[C@H](CCC(=O)O)NC(=O)[C@H](CC(=O)O)NC(=O)[C@H](CC(C)C)NC(=O)[C@@H](NC(=O)[C@@H]1CCCN1C(C)=O)C(C)C)C(=O)N[C@@H](CC(C)C)C(=O)N[C@@H](CCCCN)C(N)=O`, the EC50 was greater than 100 µM.

`C=CCCCC[C@@H](NC(=O)[C@H](C)NC(=O)[C@H](CCC(=O)O)NC(=O)[C@H](CC(C)C)NC(=O)[C@H](CCC(=O)O)NC(=O)[C@H](CCC(=O)O)NC(=O)[C@H](CC(N)=O)NC(=O)[C@H](CC(C)C)NC(=O)[C@H](CCCCN)NC(=O)[C@H](CCC(=O)O)NC(=O)[C@H](CCCNC(=N)N)NC(=O)[C@H](Cc1ccccc1)NC(=O)[C@H](CCC(=O)O)NC(=O)[C@H](CC(=O)O)NC(=O)[C@H](CC(C)C)NC(=O)[C@@H](NC(=O)[C@@H]1CCCN1C(C)=O)C(C)C)C(=O)N[C@@H](CCCCN)C(=O)N[C@@H](CCC(N)=O)C(=O)N[C@@H](CCCCN)C(=O)N[C@@H](CC(C)C)C(=O)N[C@@H](CCCCN)C(N)=O` showed an EC50 greater than 100 µM.

`C=CCCCCC[C@@H](NC(=O)[C@H](CCC(=O)O)NC(=O)[C@H](CC(N)=O)NC(=O)[C@H](CC(C)C)NC(=O)[C@H](CCCCN)NC(=O)[C@H](CCC(=O)O)NC(=O)[C@H](CCCN=C(N)N)NC(=O)[C@H](Cc1ccccc1)NC(=O)[C@H](CCC(=O)O)NC(=O)[C@H](CC(=O)O)NC(=O)[C@H](CC(C)C)NC(=O)[C@@H](NC(=O)[C@@H]1CCCN1C(C)=O)C(C)C)C(=O)N[C@@H](CC(C)C)C(=O)N[C@@H](CCC(=O)O)C(=O)N[C@@H](C)C(=O)N[C@@H](CC(C)C)C(=O)N[C@@H](CCCCN)C(=O)N[C@@H](CCC(N)=O)C(=O)N[C@@H](CCCCN)C(=O)N[C@@H](CC(C)C)C(=O)N[C@@H](CCCCN)C(N)=O` (Ac-PVLDEFREKLNE[dGly(6-heptenyl)]LEALKQKLK-NH2) registered an EC50 of 9.5 µM.

Take `C=CCCCCCC[C@H](NC(=O)[C@H](CCC(=O)O)NC(=O)[C@H](CC(N)=O)NC(=O)[C@H](CC(C)C)NC(=O)[C@H](CCCCN)NC(=O)[C@H](CCC(=O)O)NC(=O)[C@H](CCCN=C(N)N)NC(=O)[C@H](Cc1ccccc1)NC(=O)[C@H](CCC(=O)O)NC(=O)[C@H](CC(=O)O)NC(=O)[C@H](CC(C)C)NC(=O)[C@@H](NC(=O)[C@@H]1CCCN1C(C)=O)C(C)C)C(=O)N[C@@H](CC(C)C)C(=O)N[C@@H](CCC(=O)O)C(=O)N[C@@H](C)C(=O)N[C@@H](CC(C)C)C(=O)N[C@@H](CCCCN)C(=O)N[C@@H](CCC(N)=O)C(=O)N[C@@H](CCCCN)C(=O)N[C@@H](CC(C)C)C(=O)N[C@@H](CCCCN)C(N)=O` (Ac-PVLDEFREKLNE[Gly(oct-7-en-1-yl)]LEALKQKLK-NH2): the EC50 turned out to be 0.7 µM.

Molecule `C=CCCCC[C@@H](NC(=O)[C@H](CCC(N)=O)NC(=O)[C@H](CCCCN)NC(=O)[C@H](CC(C)C)NC(=O)[C@H](C)NC(=O)[C@H](CCC(=O)O)NC(=O)[C@H](CC(C)C)NC(=O)[C@H](CCC(=O)O)NC(=O)[C@H](CCC(=O)O)NC(=O)[C@H](CC(N)=O)NC(=O)[C@H](CC(C)C)NC(=O)[C@H](CCCCN)NC(=O)[C@H](CCC(=O)O)NC(=O)[C@H](CCCNC(=N)N)NC(=O)[C@H](Cc1ccccc1)NC(=O)[C@H](CCC(=O)O)NC(=O)[C@H](CC(=O)O)NC(=O)[C@H](CC(C)C)NC(=O)[C@@H](NC(=O)[C@@H]1CCCN1C(C)=O)C(C)C)C(=O)N[C@@H](CC(C)C)C(=O)N[C@@H](CCCCN)C(N)=O` had an EC50 greater than 100 µM.

In turn, `C=CCCCCC[C@@H](NC(=O)[C@H](CCC(=O)O)NC(=O)[C@H](CCC(=O)O)NC(=O)[C@H](CC(N)=O)NC(=O)[C@H](CC(C)C)NC(=O)[C@H](CCCCN)NC(=O)[C@H](CCC(=O)O)NC(=O)[C@H](CCCN=C(N)N)NC(=O)[C@H](Cc1ccccc1)NC(=O)[C@H](CCC(=O)O)NC(=O)[C@H](CC(=O)O)NC(=O)[C@H](CC(C)C)NC(=O)[C@@H](NC(=O)[C@@H]1CCCN1C(C)=O)C(C)C)C(=O)N[C@@H](CCC(=O)O)C(=O)N[C@@H](C)C(=O)N[C@@H](CC(C)C)C(=O)N[C@@H](CCCCN)C(=O)N[C@@H](CCC(N)=O)C(=O)N[C@@H](CCCCN)C(=O)N[C@@H](CC(C)C)C(=O)N[C@@H](CCCCN)C(N)=O` gave an EC50 greater than 100 µM.

As for `C=CCCCC[C@@H](NC(=O)[C@H](CCC(=O)O)NC(=O)[C@H](CC(=O)O)NC(=O)[C@H](CC(C)C)NC(=O)[C@@H](NC(=O)[C@@H]1CCCN1C(C)=O)C(C)C)C(=O)N[C@@H](CCCN=C(N)N)C(=O)N[C@@H](CCC(=O)O)C(=O)N[C@@H](CCCCN)C(=O)N[C@@H](CC(C)C)C(=O)N[C@@H](CC(N)=O)C(=O)N[C@@H](CCC(=O)O)C(=O)N[C@@H](CCC(=O)O)C(=O)N[C@@H](CC(C)C)C(=O)N[C@@H](CCC(=O)O)C(=O)N[C@@H](C)C(=O)N[C@@H](CC(C)C)C(=O)N[C@@H](CCCCN)C(=O)N[C@@H](CCC(N)=O)C(=O)N[C@@H](CCCCN)C(=O)N[C@@H](CC(C)C)C(=O)N[C@@H](CCCCN)C(N)=O`, the 50% effective concentration (EC50) is greater than 100 µM.

For `C=CCCCC[C@H](NC(=O)[C@H](CCCCN)NC(=O)[C@H](CCC(N)=O)NC(=O)[C@H](CCCCN)NC(=O)[C@H](CC(C)C)NC(=O)[C@H](C)NC(=O)[C@H](CCC(=O)O)NC(=O)[C@H](CC(C)C)NC(=O)[C@H](CCC(=O)O)NC(=O)[C@H](CCC(=O)O)NC(=O)[C@H](CC(N)=O)NC(=O)[C@H](CC(C)C)NC(=O)[C@H](CCCCN)NC(=O)[C@H](CCC(=O)O)NC(=O)[C@H](CCCNC(=N)N)NC(=O)[C@H](Cc1ccccc1)NC(=O)[C@H](CCC(=O)O)NC(=O)[C@H](CC(=O)O)NC(=O)[C@H](CC(C)C)NC(=O)[C@@H](NC(=O)[C@@H]1CCCN1C(C)=O)C(C)C)C(=O)N[C@@H](CCCCN)C(N)=O`, the EC50 was greater than 100 µM.

`C=CCCCCC[C@H](NC(=O)[C@H](CCCCN)NC(=O)[C@H](CCC(=O)O)NC(=O)[C@H](CCCNC(=N)N)NC(=O)[C@H](Cc1ccccc1)NC(=O)[C@H](CCC(=O)O)NC(=O)[C@H](CC(=O)O)NC(=O)[C@H](CC(C)C)NC(=O)[C@@H](NC(=O)[C@@H]1CCCN1C(C)=O)C(C)C)C(=O)N[C@@H](CC(N)=O)C(=O)N[C@@H](CCC(=O)O)C(=O)N[C@@H](CCC(=O)O)C(=O)N[C@@H](CC(C)C)C(=O)N[C@@H](CCC(=O)O)C(=O)N[C@@H](C)C(=O)N[C@@H](CC(C)C)C(=O)N[C@@H](CCCCN)C(=O)N[C@@H](CCC(N)=O)C(=O)N[C@@H](CCCCN)C(=O)N[C@@H](CC(C)C)C(=O)N[C@@H](CCCCN)C(N)=O` yielded an EC50 greater than 100 µM.

`C=CCCCCC[C@@H](NC(=O)[C@H](CCC(=O)O)NC(=O)[C@H](CCCNC(=N)N)NC(=O)[C@H](Cc1ccccc1)NC(=O)[C@H](CCC(=O)O)NC(=O)[C@H](CC(=O)O)NC(=O)[C@H](CC(C)C)NC(=O)[C@@H](NC(=O)[C@@H]1CCCN1C(C)=O)C(C)C)C(=O)N[C@@H](CC(C)C)C(=O)N[C@@H](CC(N)=O)C(=O)N[C@@H](CCC(=O)O)C(=O)N[C@@H](CCC(=O)O)C(=O)N[C@@H](CC(C)C)C(=O)N[C@@H](CCC(=O)O)C(=O)N[C@@H](C)C(=O)N[C@@H](CC(C)C)C(=O)N[C@@H](CCCCN)C(=O)N[C@@H](CCC(N)=O)C(=O)N[C@@H](CCCCN)C(=O)N[C@@H](CC(C)C)C(=O)N[C@@H](CCCCN)C(N)=O` gave an EC50 greater than 100 µM.

The record behind these values is ChEMBL document CHEMBL1629456, “ApoA-I mimetic peptides promote pre-β HDL formation in vivo causing remodeling of HDL and triglyceride accumulation at higher dose” (Bioorg Med Chem, 2010).
